According to ChEMBL document CHEMBL1145465, “PhoU is a persistence switch involved in persister formation and tolerance to multiple antibiotics and stresses in Escherichia coli” (2007):

What was measured:
Escherichia coli [1] = experiment: Antibacterial activity against Escherichia coli K12 mutant JHU313 at 100 ug/ml after 48 hrs by disc diffusion method; type: functional
In short: (§1)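 Kirby-Bauer disc assay: log-phase LB culture was spread on LB agar for confluent growth. 7-mm nitrocellulose discs were soaked in antibiotic at the listed concentration and placed on the agar. After 48 h at 37°C, the diameter of the inhibition zone was measured in mm.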

Escherichia coli [2] = experiment: Antibacterial activity against Escherichia coli K12 containing deletion deltahipA mutant assessed as cell count in stationary phase at 100 ug/ml after 24 hrs; type: functional
In short: (§2)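 Deletion mutants were made by the Datsenko–Wanner method. Log-phase or stationary-phase cultures were exposed to ampicillin at 100 μg/ml. CFU/ml was determined at the start and after 5, 24 and 72 h of exposure.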

Escherichia coli [3] = experiment: Antibacterial activity against Escherichia coli K12 containing deletion deltaphoBR mutant assessed as cell count in log phase at 100 ug/ml after 24 hrs; type: functional; in short: as §2
Escherichia coli [4] = experiment: Antibacterial activity against Escherichia coli K12 containing deletion deltaphoBR mutant assessed as cell count in log phase at 100 ug/ml after 5 hrs; type: functional; in short: as §2
Escherichia coli [5] = experiment: Antibacterial activity against Escherichia coli K12 mutant JHU313 containing plasmid PhoU at 100 ug/ml after 48 hrs by disc diffusion method; type: functional; in short: as §1
Escherichia coli [6] = experiment: Antibacterial activity against Escherichia coli K12 containing deletion deltaphoR mutant assessed as cell count in log phase at 100 ug/ml after 24 hrs; type: functional
In short: (§3)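 Wild-type W3110-derived deletion mutants were made by the Datsenko–Wanner method. Log-phase or stationary-phase cultures were exposed to ampicillin 100 μg/ml in MOPS minimal medium at pH 5.0, at 37°C without shaking. Aliquots were taken at set times, washed in saline and plated on LB for viable CFU/ml.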

Escherichia coli [7] = experiment: Antibacterial activity against Escherichia coli K12 mutant JHU313 assessed as cell count at 100 ug/ml
Escherichia coli [8] = experiment: Antibacterial activity against Escherichia coli K12 containing deletion deltaphoR mutant assessed as cell count in stationary phase at 100 ug/ml after 24 hrs; type: functional; in short: as §3
Escherichia coli [9] = experiment: Antibacterial activity against Escherichia coli K12 containing deletion deltaphoBR mutant assessed as cell count in stationary phase at 100 ug/ml after 24 hrs; type: functional; in short: as §2
Escherichia coli [10] = experiment: Antibacterial activity against Escherichia coli K12 containing deletion deltaphoR mutant assessed as cell count in stationary phase at 100 ug/ml after 5 hrs; type: functional; in short: as §3
Escherichia coli [11] = experiment: Antibacterial activity against Escherichia coli K12 containing deletion deltaphoU mutant assessed as cell count in log phase at 100 ug/ml after 5 hrs; type: functional; in short: as §3
Escherichia coli [12] = experiment: Antibacterial activity against Escherichia coli K12 containing deletion deltaphoBR mutant assessed as cell count in stationary phase at 100 ug/ml after 5 hrs; type: functional; in short: as §2
Escherichia coli [13] = experiment: Antibacterial activity against Escherichia coli K12 PhoU wild type W3110 assessed as cell count in stationary phase at 100 ug/ml after 3 days; type: functional
In short: (§4)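 Log-phase or stationary-phase cultures were exposed to ampicillin (100 μg/ml) or norfloxacin (3 μg/ml) in MOPS minimal medium, pH 5.0, at 37°C without shaking, for 5 h to 10 days. Aliquots were saline-washed and plated on LB for CFU/ml.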

Escherichia coli [14] = experiment: Antibacterial activity against Escherichia coli K12 containing deletion deltaphoBR mutant assessed as cell count in stationary phase at 100 ug/ml after 72 hrs; type: functional; in short: as §2
Escherichia coli [15] = experiment: Antibacterial activity against Escherichia coli K12 containing deletion deltaphoR mutant assessed as cell count in log phase at 100 ug/ml after 5 hrs; type: functional; in short: as §3
Escherichia coli [16] = experiment: Antibacterial activity against Escherichia coli K12 mutant JHU313 containing plasmid vector at 1.5 ug/ml after 48 hrs by disc diffusion method; type: functional; in short: as §1
Escherichia coli [17] = experiment: Antibacterial activity against Escherichia coli K12 containing PhoU mutant assessed as cell count in log phase at 3 ug/ml after 5 days; type: functional; in short: as §4
Escherichia coli [18] = experiment: Antibacterial activity against Escherichia coli K12 PhoU wild type W3110 assessed as cell count in stationary phase at 3 ug/ml after 1 day; type: functional; in short: as §4
Escherichia coli [19] = experiment: Antibacterial activity against Escherichia coli K12 mutant JHU313 containing plasmid vector at 0.1 ug/ml after 48 hrs by disc diffusion method; type: functional; in short: as §1
Escherichia coli [20] = experiment: Antibacterial activity against Escherichia coli K12 containing PhoU mutant assessed as cell count in stationary phase at 3 ug/ml after 10 days; type: functional; in short: as §4
Escherichia coli [21] = experiment: Antibacterial activity against Escherichia coli K12 containing PhoU mutant assessed as cell count in stationary phase at 3 ug/ml after 1 week; type: functional; in short: as §4
Escherichia coli [22] = experiment: Antibacterial activity against Escherichia coli K12 mutant JHU313 containing plasmid vector at 0.5 ug/ml after 48 hrs by disc diffusion method; type: functional; in short: as §1
Escherichia coli [23] = experiment: Antibacterial activity against Escherichia coli K12 PhoU wild type W3110 assessed as cell count in stationary phase at 3 ug/ml after 3 days; type: functional; in short: as §4
Escherichia coli [24] = experiment: Antibacterial activity against Escherichia coli K12 containing PhoU mutant assessed as cell count in log phase at 3 ug/ml after 3 days; type: functional; in short: as §4
Escherichia coli [25] = experiment: Antibacterial activity against Escherichia coli K12 PhoU wild type W3110 assessed as cell count in stationary phase at 3 ug/ml after 5 hrs; type: functional; in short: as §4
Escherichia coli [26] = experiment: Antibacterial activity against Escherichia coli K12 containing deletion deltaphoU mutant assessed as cell count in log phase at 3 ug/ml after 5 hrs; type: functional
In short: (§5)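 Log-phase or stationary-phase cultures of the ΔphoU deletion mutant (Datsenko–Wanner construction) were exposed to norfloxacin 3 μg/ml in MOPS minimal medium, pH 5.0, at 37°C without shaking, for up to 10 days. Sampled aliquots were washed in saline and plated on LB agar for CFU/ml.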

Escherichia coli [27] = experiment: Antibacterial activity against Escherichia coli K12 containing deletion deltaphoU mutant assessed as cell count in log phase at 3 ug/ml after 10 days; type: functional; in short: as §5
Escherichia coli [28] = experiment: Antibacterial activity against Escherichia coli K12 containing deletion deltaphoU mutant assessed as cell count in stationary phase at 3 ug/ml after 10 days; type: functional; in short: as §5
Escherichia coli [29] = experiment: Antibacterial activity against Escherichia coli K12 containing PhoU mutant assessed as cell count in log phase at 3 ug/ml after 5 hrs; type: functional; in short: as §4
Escherichia coli [30] = experiment: Antibacterial activity against Escherichia coli K12 mutant JHU313 containing plasmid PhoU at 4 ug/ml after 48 hrs by disc diffusion method; type: functional; in short: as §1
Escherichia coli [31] = experiment: Antibacterial activity against Escherichia coli K12 mutant JHU313 at 2 ug/ml after 48 hrs by disc diffusion method; type: functional; in short: as §1
Escherichia coli [32] = experiment: Antibacterial activity against Escherichia coli K12 mutant JHU313 containing plasmid PhoU at 0.1 ug/ml after 48 hrs by disc diffusion method; type: functional; in short: as §1
Escherichia coli [33] = experiment: Antibacterial activity against Escherichia coli K12 containing PhoU mutant assessed as cell count in stationary phase at 3 ug/ml after 5 hrs; type: functional; in short: as §4
Escherichia coli [34] = experiment: Antibacterial activity against Escherichia coli K12 containing deletion deltaphoU mutant assessed as cell count in stationary phase at 3 ug/ml after 5 days; type: functional; in short: as §5
Escherichia coli [35] = experiment: Antibacterial activity against Escherichia coli K12 PhoU wild type W3110 assessed as cell count in stationary phase at 3 ug/ml after 1 week; type: functional; in short: as §4
Escherichia coli [36] = experiment: Antibacterial activity against Escherichia coli K12 mutant JHU313 at 4 ug/ml after 48 hrs by disc diffusion method; type: functional; in short: as §1

CC1(C)S[C@@H]2[C@H](NC(=O)[C@H](N)c3ccccc3)C(=O)N2[C@H]1C(=O)O [AMPICILLIN]
inhibition zone (IZ) (Escherichia coli [1]): 40 mm | CFU (Escherichia coli [2]): 1.8 10^9/ml | CFU (Escherichia coli [3]): 2 10^3/ml | CFU (Escherichia coli [4]): 7 10^3/ml | inhibition zone (IZ) (Escherichia coli [5]): 40 mm | CFU (Escherichia coli [6]): 1 10^2/ml | CFU (Escherichia coli [7]): 1.4 10^7/ml | CFU (Escherichia coli [8]): 1.5 10^9/ml | CFU (Escherichia coli [9]): 1.7 10^9/ml | CFU (Escherichia coli [10]): 4 10^9/ml | CFU (Escherichia coli [11]): 1 10^2/ml | CFU (Escherichia coli [12]): 3 10^9/ml | CFU (Escherichia coli [13]): 1 10^8/ml | CFU (Escherichia coli [14]): 2 10^8/ml | CFU (Escherichia coli [15]): 1 10^3/ml | inhibition zone (IZ) (Escherichia coli [16]): 27 mm

CCn1cc(C(=O)O)c(=O)c2cc(F)c(N3CCNCC3)cc21 [NORFLOXACIN]
CFU (Escherichia coli [17]): 0 mL⁻¹ | CFU (Escherichia coli [18]): 4 10^9/ml | inhibition zone (IZ) (Escherichia coli [19]): 29 mm | CFU (Escherichia coli [20]): 0 mL⁻¹ | CFU (Escherichia coli [21]): 0 mL⁻¹ | inhibition zone (IZ) (Escherichia coli [22]): 35 mm | CFU (Escherichia coli [23]): 1 10^8/ml | CFU (Escherichia coli [24]): 0 mL⁻¹ | CFU (Escherichia coli [25]): 5 10^9/ml | CFU (Escherichia coli [26]): 5 10^7/ml | CFU (Escherichia coli [27]): 0 mL⁻¹ | CFU (Escherichia coli [28]): 0 mL⁻¹ | CFU (Escherichia coli [29]): 2 10^7/ml | inhibition zone (IZ) (Escherichia coli [30]): 36 mm | inhibition zone (IZ) (Escherichia coli [31]): 34 mm | inhibition zone (IZ) (Escherichia coli [32]): 27 mm | CFU (Escherichia coli [33]): 3 10^8/ml | CFU (Escherichia coli [34]): 0 mL⁻¹ | CFU (Escherichia coli [35]): 1.5 10^4/ml | inhibition zone (IZ) (Escherichia coli [36]): 37 mm
